# Measurements as given in PubChem BioAssay AID588747 (Vanderbilt Specialized Chemistry Center, 2011).
# The source made the active and inactive calls.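 How the source made its calls: active means a dose-dependent rise in calcium signal, with potency and percent of maximal acetylcholine response fitted; inactive means the rest.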
# Target: Muscarinic acetylcholine receptor M5 (Homo sapiens) (UniProt P08912)
# Test: potentiation of ACh at human M5 – CHO cells, calcium fluorescence, counter-screen for M4 PAM project, dose response (AID 588747)
# Conditions: CHO hM5, calcium Fluo-4 fluorescence, ACh EC20 potentiation; series mostly up to 30 µM
# How it was run: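 Assay system: CHO cells expressing human muscarinic M5 receptor; medium: HBSS with HEPES and 2.5 mM probenecid; also added: acetylcholine at EC20, then acetylcholine at EC80; timing: compound pre-incubation 144 s, EC80 ACh 86 s after EC20, 37 °C; detection: calcium fluorescence with Fluo-4 AM dye; control set: 1 mM acetylcholine as maximal response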
# Sequence of Muscarinic acetylcholine receptor M5 (Homo sapiens) (P08912 whole entry, looked up): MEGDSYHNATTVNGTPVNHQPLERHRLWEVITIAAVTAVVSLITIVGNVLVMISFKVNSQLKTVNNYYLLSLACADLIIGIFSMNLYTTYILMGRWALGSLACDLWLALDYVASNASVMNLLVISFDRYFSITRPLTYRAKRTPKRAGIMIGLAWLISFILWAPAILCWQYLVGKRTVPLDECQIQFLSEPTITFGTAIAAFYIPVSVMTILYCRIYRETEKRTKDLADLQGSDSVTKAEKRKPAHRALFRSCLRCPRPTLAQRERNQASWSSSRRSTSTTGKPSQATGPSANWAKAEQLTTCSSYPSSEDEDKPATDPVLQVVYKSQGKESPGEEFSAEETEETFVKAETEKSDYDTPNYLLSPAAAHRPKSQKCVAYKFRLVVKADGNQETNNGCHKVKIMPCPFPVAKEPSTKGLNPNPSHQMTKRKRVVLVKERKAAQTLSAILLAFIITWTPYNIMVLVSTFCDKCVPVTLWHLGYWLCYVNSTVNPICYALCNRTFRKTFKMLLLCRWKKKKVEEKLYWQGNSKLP
row,Structure (SMILES),outcome
1,Cc1nc2sc(C(=O)NCCc3ccncc3)c(N)c2c(C)c1Cl,inactive
2,Cc1nc2sc(C(=O)NC3CC3)c(N)c2c(C)c1Cl,inactive
3,Cc1nc2sc(C(=O)NCc3ccncn3)c(N)c2c(C)c1Cl,inactive
4,Cc1nc2sc(C(=O)NCc3nccs3)c(N)c2c(C)c1Cl,inactive
5,Cc1nc2sc(C(=O)NCc3cccc(F)c3F)c(N)c2c(C)c1Cl,inactive
